Source: PubChem BioAssay AID504409 (Broad Institute, 2011)
Records with an inconclusive call do not appear. The source made the active and inactive calls.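 Rule for the calls: active = fitted curve reaches caspase activation of 10% of the positive control signal in every replicate test; inconclusive = tests disagree, or a test had a flat mid-level or poor fit; inactive = every replicate test called inactive.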

System: MEF Flag-A1-IRES-BIM, caspase-Glo luminescence, 3 h
Assay: caspase activation in Flag-A1-IRES-BIM MEFs, dose response, orthogonal assay for A1 inhibitor project, cell-based, Flag-A1-IRES-BIM MEF, luminescence, dry powder, set 3 (AID 504409)
Conditions: not given
Method in brief: (§1)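 System: mouse embryonic fibroblasts primed with alternate Flag-A1-IRES-BIM construct. Medium: RPMI-1640, 10% heat-inactivated FBS. Doses: 100 nL pinned compound per well. Timing: 3 h exposure (37 °C, 5% CO2), 1 h room-temperature detection. Detection: CaspaseGlo luminescence. Read-out basis: caspase activation level from luminescent signal.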

SMILES | AC10 [µM]
O=c1[nH]c2ccccc2c(Cl)c1[N+](=O)[O-] | 3.38
CCn1c(=O)c([N+](=O)[O-])c(Cl)c2ccccc21 | 1.49
Cc1ccc(S(=O)(=O)c2c([N+](=O)[O-])c(=O)n(C)c3ccccc23)cc1 | 4.11
COCCn1c(=O)c([N+](=O)[O-])c(Sc2ccc(C)cc2)c2ccccc21 | 15.5
CC1(C)CCC(c2ccc(Cl)cc2)=C(CN2CCN(c3ccc(C(=O)NS(=O)(=O)c4ccc(N[C@H](CCN5CCOCC5)CSc5ccccc5)c(S(=O)(=O)C(F)(F)F)c4)cc3)CC2)C1 | 0.689
COCCn1c(=O)c([N+](=O)[O-])c(Cl)c2ccccc21 | 1.46
Cn1c(=O)c([N+](=O)[O-])c(S(C)(=O)=O)c2ccccc21 | 3.06
Cn1c(=O)c([N+](=O)[O-])c(Sc2ccccn2)c2ccccc21 | 3
Cn1c(=O)c([N+](=O)[O-])c(Cl)c2ccccc21 | 1.84

System: not listed separately
Assay: as above
Conditions: MEF Flag-A1-IRES-BIM, caspase-Glo luminescence, 3 h; at 35 µM (top of the series)
Method in brief: as §1

SMILES | caspase activation
O=c1[nH]c2ccccc2c(O)c1[N+](=O)[O-] | 0.941% (inactive)
COc1ccc(CCNc2nc(N3CCOCC3)nc(N3CCOCC3)n2)cc1OC | 0.077% (inactive)
Cc1ccc(Sc2c(Sc3ccc(C)cc3)c3ccccc3n(Cc3ccccc3)c2=O)cc1 | -0.908% (inactive)
COc1ccc(CCNc2nc(N3CCCC3)nc(N3CCCC3)n2)cc1OC | -0.336% (inactive)
CCn1c(=O)c(Sc2ccc(C)cc2)c(Sc2ccc(C)cc2)c2ccccc21 | 2.86% (inactive)
CCn1c(=O)c([N+](=O)[O-])c(Sc2ccc(C)cc2)c2ccccc21 | 1.63% (inactive)
COc1ccc(N2CCN(c3nc(NCCc4ccc(OC)c(OC)c4)nc(N4CCOCC4)n3)CC2)cc1 | 0.186% (inactive)
Cc1ccc(Sc2c(Sc3ccc(C)cc3)c3ccccc3n(C)c2=O)cc1 | -0.308% (inactive)
C/C(=N\Nc1nc(N2CCCCC2)nc(N2CCCCC2)n1)c1ccc(F)cc1 | 0.551% (inactive)
COc1c([N+](=O)[O-])c(=O)n(C)c2ccccc12 | 1.51% (inactive)
O=C(COc1ccc(Cl)cc1Cl)NNc1nc(N2CCOCC2)nc(N2CCOCC2)n1 | -1.06% (inactive)
COCCn1c(=O)c(Sc2ccc(C)cc2)c(Sc2ccc(C)cc2)c2ccccc21 | -0.209% (inactive)
COc1nc2ccccc2c(Sc2ccc(C)cc2)c1[N+](=O)[O-] | 2.16% (inactive)
Cn1c(=O)c(Sc2ccccn2)c(Sc2ccccn2)c2ccccc21 | 1.87% (inactive)
